HIV Env fusion – HIV envelope-mediated fusion inhibition | HeLa-JRFL Env/CEM21 cell fusion, luciferase | inhibition, % at 12.3 µM | 1.1% of 360,000 active | AID 651610;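 active means mean replicate inhibition score of at least 50 and every replicate individually at or above 50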
INS-1E GSIS act – GLuc luminescence reporter in INS-1E cells, primary screen for activators of glucose-dependent secretion of insulin; 0.61% of 370,000 active; activation, % at 16.6 µM; AID 743287; INS-1E GLuc reporter insulin secretion, 2-3 h;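 active means lowest replicate activation of at least 40%, so every replicate reaches that level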
dFosB act – mouse delta FosB homodimer activation; purified delta FosB, TAMRA-CDK5 oligo fluorescence polarization; percent of positive-control signal above neutral wells; activation, % at 25 µM; 0.99% of 340,000 active; P13346;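 active means mean activation above about 17%, with every replicate also reaching it, limit read from the data, passing the limit was not always enough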
Target sequence (P13346 whole entry, looked up): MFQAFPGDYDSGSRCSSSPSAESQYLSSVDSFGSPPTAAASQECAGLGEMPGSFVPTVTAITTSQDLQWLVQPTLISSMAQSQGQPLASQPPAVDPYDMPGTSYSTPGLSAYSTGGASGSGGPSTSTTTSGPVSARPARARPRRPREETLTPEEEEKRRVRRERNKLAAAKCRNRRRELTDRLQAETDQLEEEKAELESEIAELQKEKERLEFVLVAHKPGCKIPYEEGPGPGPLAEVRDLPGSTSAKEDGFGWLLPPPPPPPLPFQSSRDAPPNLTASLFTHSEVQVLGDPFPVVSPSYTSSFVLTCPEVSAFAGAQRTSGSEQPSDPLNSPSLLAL
CDK5 inh – blocks human CDK5/p35 kinase activity; Q00535+Q15078; Recombinant CDK5/p35, ADP-Glo luminescence, 60 min; inhibition, % at 10 µM; 0.01% of 330,000 active; AID 488839;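 active means highest replicate inhibition of at least 50% and at least 75% of replicates reaching 50%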
PAX8 inh HTS – inhibitors of PAX8 transcriptional activity in RMG-I cells. 1.2% of 360,000 active. inhibition, % at 12.6 µM. AID 652154. RMG-I TPO-luciferase reporter, SteadyGlo, 24 h;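 active means mean replicate inhibition at least 60% with every replicate also reaching 60%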;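 further: luciferase light reporting Pax8 driven TPO promoter activity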
Cneo AK release – causes C. neoformans cell lysis; adenylate kinase release luminescence, 4 h; normalised: neutral wells 0, clomiphene wells 100; lysis activity, % at 15 µM; AID 651654; 0.2% of 360,000 active;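 active means mean lysis activity across replicates of at least 80%, whatever share of replicates individually reach that level; inactive means mean lysis activity below 80%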
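Assay system: Cryptococcus neoformans yeast cells / Dosing: single-point compound dose / Timing: 4 h at 37 °C static, read 1 h later / Measured by: luminescence of released adenylate kinase using an AK detection reagent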
Numbers stand for hits; – = inactive; ? = inconclusive; · = no result given; ! = a repeat was not active; [ ] = another dose, or the depositor's remark. Only some compounds are listed: those with a hit (about 2.9% of all), similar ones and a draw of the others.

SMILES | HIV Env fusion | INS-1E GSIS act | dFosB act | CDK5 inh | PAX8 inh HTS | Cneo AK release
O=C(NCc1ccco1)c1ccc2c(=O)n(CCC3=CCCCC3)c(=O)[nH]c2c1 | – | 67.9 | – | – | – | ·
COc1ccc(NC(=O)N(C)C[C@@H]2OCCCC[C@H](C)Oc3ccc(NC(=O)C4CCCCC4)cc3C(=O)N([C@H](C)CO)C[C@@H]2C)cc1 | – | – | · | · | · | –
CCC(C)NC(=O)CCn1ccc2cc(S(=O)(=O)N3CCCC3)ccc21 (configuration not stated) | – | – | – | – | – | –
CCOc1ccc2c(c1)C(C)=CC(C)(C)N2S(=O)(=O)c1ccc(F)cc1 | – | – | – | – | – | –
COc1ccc2c3c([nH]c2c1)[C@H](CO)N(C(=O)C1CCC1)CC31CCN(C)CC1 | · | – | · | · | – | ·
O=C(C[C@H]1CC[C@H]2[C@@H](COC[C@@H](O)CN2Cc2cccc(C(F)(F)F)c2)O1)NCCc1ccncc1 | – | – | · | · | – | –
Cc1ccc(S(=O)(=O)Nc2ccc3c(c2)C(=O)N([C@@H](C)CO)C[C@@H](C)[C@@H](CN(C)Cc2ccc(C(=O)O)cc2)OCCCC[C@H](C)O3)cc1 | – | – | · | · | – | –
CCC(O)(CC)C(=O)NN(C(=O)Nc1csc2c1CCCC2)c1ccccc1 | 62.1 | – | – | – | – | –
CCOc1cc(/C=N\Nc2ccc([N+](=O)[O-])cc2)ccc1OCC(=O)Nc1ccc(C)c(C)c1 | · | · | – | – | · | –
CCCCOc1ccc(C)cc1CN(CCO)CCO | · | · | – | – | · | –
COc1ccc(S(=O)(=O)Nc2ccc3c(c2)C(=O)N([C@H](C)CO)C[C@@H](C)[C@@H](CN(C)Cc2ccc(C(F)(F)F)cc2)OCCCC[C@@H](C)O3)cc1 | 55[16.7 µM] | – | · | · | 110 | –
C[C@H]1CCCCO[C@H](CN(C)Cc2ccc(Cl)c(Cl)c2)[C@@H](C)CN([C@@H](C)CO)C(=O)c2cc(NS(=O)(=O)c3ccccc3)ccc2O1 | · | – | · | · | – | ·
Cc1cc(C)n(CC(O)Cn2c3ccccc3c3ccccc32)c(=O)n1 (configuration not stated) | · | · | – | – | · | –
CCn1c(-c2ccccc2)c(C(=O)CCl)c2ccccc21 | – | – | – | – | – | ·
Cc1noc(C)c1NC(=O)Nc1ccc2c(c1)C(=O)N(C)[C@H]1CC[C@H](CC(=O)N[C@H]3CCN(Cc4ccccc4)C3)O[C@H]1CO2 | – | – | · | · | – | 86.4
C[C@@H]1CN([C@H](C)CO)C(=O)c2c(c3ccccc3n2C)-c2ccccc2CO[C@H]1CN(C)S(=O)(=O)c1cccc(F)c1 | – | – | · | · | 93 | –
CCCCCC(CC(=O)NO)C(=O)NC(C(=O)N1CCCC1CO)C(C)C (configuration not stated) | – | · | – | – | 90.1 | –
Cc1ccc(-n2nc3c(c2NC(=O)c2ccco2)CS(=O)C3)cc1 (configuration not stated) | 88.3 | – | – | – | – | –
CC(C)(C)OC(=O)[C@H](Cc1ccccc1)NC(=O)c1nc[nH]c1C(=O)N[C@@H](Cc1ccccc1)C(=O)OC(C)(C)C | 74 | · | – | – | 104 | –
CCC(=O)N(C)C[C@H]1Oc2cc(-c3ccc(C#N)cc3)ccc2S(=O)(=O)N([C@@H](C)CO)C[C@@H]1C | – | – | · | · | · | –
CNC[C@H]1OCCCC[C@@H](C)Oc2ccc(NC(=O)Cc3ccccc3)cc2C(=O)N([C@@H](C)CO)C[C@H]1C | – | – | · | · | – | –
COc1ccccc1C#Cc1ccc2c(c1)O[C@@H](CN(C)Cc1ccncc1)[C@H](C)CN([C@H](C)CO)S2(=O)=O | 52.3[16.7 µM] | – | · | · | 99.1 | –
C[C@@H]1CCCCO[C@@H](CN(C)C(=O)Nc2ccc(C(F)(F)F)cc2)[C@H](C)CN([C@H](C)CO)C(=O)c2cc(NS(=O)(=O)c3ccccc3)ccc2O1 | – | – | · | · | 83.5 | –
N#C[C@@H]1N[C@@H](CO)[C@@H]1c1ccc(C#CC2CCCCC2)cc1 | · | – | · | · | – | –
Cc1ccc(S(=O)(=O)N2CCCCC2)cc1NC(=O)c1cc2ccccc2o1 | ? | – | – | – | – | –
SMILES | HIV Env fusion | INS-1E GSIS act | dFosB act | CDK5 inh | PAX8 inh HTS | Cneo AK release
Cc1cccc(-c2ccc(C3[C@@H]4CN(C(=O)C5CCCCC5)C[C@H]3N4)cc2)c1 (some centres not stated) | · | 213.4! | · | · | – | ·
Cc1ccc(-n2nnnc2SCn2nnc3ccccc3c2=O)c(C)c1 | 75 | – | – | – | · | –
O=C(CCl)N=c1sccn1Cc1ccccc1Cl | 134 | 61 | – | – | 100 | –
CC(=NNc1cc(C)c2cc(C)ccc2n1)c1ccccn1 | – | – | · | · | 69.4 | ·
COCCn1c(SCC(=O)Nc2ccc(F)cc2)nc2c([nH]c3ccccc32)c1=O | – | – | – | – | – | –
C/C=C/c1ccc([C@H]2[C@@H](CO)N(C(=O)NC(C)C)[C@@H]2CNC(C)=O)cc1 | · | – | · | · | · | ·
COc1cc(CNS(=O)(=O)c2ccc3c(c2)CC(C)N3C(=O)C2CCC2)cc(OC)c1OC (configuration not stated) | 57 | – | – | · | – | –
COCC(=O)NC[C@H]1N[C@H](CO)[C@@H]1c1ccc(C2=CCCC2)cc1 | · | – | · | · | – | 108.3
CCC(=O)c1ccc(OCC(O)CNC2CCCC2)cc1 (configuration not stated) | – | – | 16.1 | – | – | –
O=C([C@@H]1[C@@H](CO)[C@@H]2Cn3c(cccc3=O)[C@H]1N2Cc1cccc(Cl)c1)N1CCOCC1 | – | – | · | · | · | 98
O=C(C[C@H]1C[C@H]2c3cc(NC(=O)Nc4ccc(C(F)(F)F)cc4)ccc3O[C@H]2[C@@H](CO)O1)NCc1ccc(Cl)cc1 | – | – | · | · | – | –
O=C(C[C@H]1CC[C@H]2[C@@H](COC[C@@H](O)CN2S(=O)(=O)c2ccc(Oc3ccccc3)cc2)O1)NC1CCC1 | · | – | · | · | · | 86
C[C@@H]1CN([C@H](C)CO)C(=O)c2cc(-c3cccnc3)cnc2O[C@@H]1CN(C)Cc1ccc(-c2ccccc2)cc1 | – | – | · | · | · | –
Cc1ccc(S(=O)(=O)Nc2ccc3c(c2)C(=O)N([C@H](C)CO)C[C@@H](C)[C@H](CN(C)S(=O)(=O)c2ccc(Cl)cc2)OCCCC[C@H](C)O3)cc1 | · | – | · | · | 88 | ·
C=C(C)Cn1c(SCC#N)nc2ccccc2c1=O | · | · | – | – | · | –
O=C(NCC[C@H]1CC[C@@H](NS(=O)(=O)c2ccc(F)cc2)[C@H](CO)O1)c1ccc2c(c1)OCO2 | – | – | · | · | – | 94.7
COc1ccc2c3c(n(C)c2c1)[C@@H](CO)N(C(=O)Nc1ccccc1F)CC31CN(C(C)=O)C1 | · | – | · | · | · | ·
Cc1noc(C)c1S(=O)(=O)Nc1ccc2c(c1)C(=O)N([C@H](C)CO)C[C@@H](C)[C@@H](CN(C)Cc1ccccc1)OCCCC[C@H](C)O2 | – | – | · | · | – | –
COc1ccc(OC)c2sc(N(CCCN(C)C)C(=O)CCS(=O)(=O)c3ccccc3)nc12 | – | – | – | – | 108.4 | –
CN1c2ccc(C#Cc3cccnc3)cc2[C@@H]2[C@@H](CCN2C(=O)Cc2cccnc2)[C@@H]1CO | · | – | · | · | 88 | –

Screening data from PubChem.
